Molecules are shown by their SMILES.

The record followed here is ChEMBL document CHEMBL1142876, “Non-carboxylic analogues of arylpropionic acids: synthesis, anti-inflammatory activity and ulcerogenic potential” (Eur J Med Chem, 2007).

Data set [1] concerns Rattus norvegicus. The experiment in a line: Antiinflammatory activity against carrageenan-induced paw edema in Albino rat at 30 mg/kg body weight, sc. The format is functional. The note with it: route subcutaneous. The procedure, abridged: (§1)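 Rats from National Research Centre, acclimatised one week, 12 h light/dark, food and water ad libitum; groups of six. Right hind paw sub-plantar injection of 0.05 mL 1% carrageenan in saline. Drugs dissolved in DMSO, given subcutaneously; vehicle controls got DMSO. Paw volume measured before and 0.5, 1.5, 2, 3, 6, 8 h post-carrageenan; edema AUC by trapezoidal method, mean ± S.E.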

The subject of data set [2] is Rattus norvegicus. Put plainly: Toxicity assessed as ulcerogenic effect in Albino rat at 30 mg/kg, po twice a day after 3 days. Also on record: dose 30 mg/kg, route oral. Format: organism-based. The note with it: in vivo, 72 h. The procedure, abridged: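 Male albino rats, 150–200 g, fasted 12 h (water ad libitum), six per group. Oral dosing in two equal doses of 30 mg/kg at 0 and 12 h for three successive days; controls received 1% gum acacia orally. Killed with diethyl ether 6 h after final dose; stomach opened along greater curvature, saline-washed, examined under 3× lens for hyperemia, haemorrhage or ulcer. % ulceration = ulcer-bearing animals/group total ×100.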

For data set [3], the system named is Rattus norvegicus. The experiment in a line: Antiinflammatory activity against carrageenan-induced paw edema in Albino rat at 200 mg/kg body weight, sc. Conditions: route subcutaneous. Format: functional. The procedure, abridged: as §1
A general note: Carrageenan injected into the paw causes an acute inflammation.

For the compound `CC(c1ccc(-c2ccccc2)c(F)c1)c1nnc(Nc2ccc(Br)cc2)[nH]1` (centres undefined), the Activity is 68.36% in data set [1] and 0% in data set [2].
As to `COc1ccc2cc(C(C)c3nnc(Nc4ccc(Br)cc4)[nH]3)ccc2c1` (centres undefined), in data set [1], the Activity was determined as 69.67%.
`COc1ccc2c(c1)c(CC(=O)O)c(C)n2C(=O)c1ccc(Cl)cc1` [INDOMETHACIN]: the Activity in data set [2] was 100%.
The compound `CC(C)Cc1ccc(C(C)c2nnc3sc(S)nn23)cc1` (centres undefined) registered an Activity in data set [1] of 72.1%.
For `C[C@]12CCC(=O)C=C1CC[C@@H]1[C@@H]2[C@@H](O)C[C@@]2(C)[C@H]1CC[C@]2(O)C(=O)CO` [HYDROCORTISONE], in data set [3], the Activity amounted to 73.39%.
Consider `COc1ccc2cc(C(C)c3nnc(Nc4cccc(Cl)c4)[nH]3)ccc2c1` (centres undefined), for which the Activity was 66.8% in data set [1] and 0% in data set [2].
For `CC(C)Cc1ccc(C(C)C(=O)O)cc1` (centres undefined) [IBUPROFEN], in data set [1], the Activity is 86.07%.
As for `CC(c1ccc(-c2ccccc2)c(F)c1)c1nnc(Nc2cccc(Cl)c2)[nH]1` (centres undefined), the Activity in data set [1] is given as 69.65%; in data set [2], 0%.
In the same order, the values of `CC(C)Cc1ccc(C(C)c2nnc(Nc3ccc(Br)cc3)[nH]2)cc1` (centres undefined) are 69.52% and 33.3%.
Consider `CC(C)Cc1ccc(C(C)c2nnc(Nc3cccc(Cl)c3)[nH]2)cc1` (centres undefined), for which the Activity in data set [1] is given as 70.86%.
